Assay [1] is described as follows: reduced viability of SK-BR-3 breast cancer cells – cell-based, 24 h, human, pilot screen (AID 572;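 active = viability at or below 10% of carrier control in both of two separate runs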;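 also: compound exposure lasted between 18 and 24 h rather than exactly 24 h; 100% = carrier-treated control wells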). Conditions: SK-BR-3 viability, CellTiter-Glo luminescence, at 10 µM, stronger effect = lower value.
Assay [2] can be described thus: HUVEC growth inhibition – cell-based, human, primary screen (AID 575).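 Also: 100% = median of untreated cell wells with 0.1% DMSO on each plate.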 Conditions: HUVEC proliferation, CellTiter-Glo luminescence, 72 h; at 10 µM; stronger effect = lower value. Summed up:
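Timing: 72 h treatment at 37 °C; material: HUVEC primary cells; technique: CellTiter-Glo luminescence measuring cellular ATP; controls: vehicle and MePR control wells; measure: percent of median DMSO-control luminescence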

Assay [3] can be described thus: H69AR cell proliferation blockers – human, duplicate replicates, primary screen (AID 580;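 active = viability at or under a set limit in both replicates, limit being median viability minus 3 SD, cut at about 48% in these data, passing the limit was not always enough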;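 also: 100% = mean luminescence of untreated wells and 0% = no signal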). Conditions: H69AR lung tumor cells viability, ATP luminescence, 72 h; at 10 µM; stronger effect = lower value.
The nature of assay [4]: MRP1 drug-resistance reversers in H69AR cells – cell-based, doxorubicin co-treatment, pilot screen (AID 601;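 active = viability loss from added drug above about 55%, and viability with drug at most 40%, in both replicates, limit read from the data, passing the limit was not always enough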). Conditions: CellTiter-Glo, 72 h, at 10 µM; for differential viability (reversal): stronger effect = higher value.
A short description of assay [5]: yeast transport mutant growth inhibition pilot in 384-well plates, post-Golgi transport modulator project (AID 636; in the data active = inhibition above about 31%). The settings on record: absorbance 615 nm, about 18 h, stronger effect = higher value.
Assay [6] in a line: growth suppression of yeast trafficking mutant, preliminary HTS, modulators of trafficking downstream of Golgi apparatus project, 1536-format plate, OD 615 nm (AID 637; in the data active = inhibition above about 30%). The settings on record: yeast transport mutant growth, absorbance 615 nm, 18 h; stronger effect = higher value.
Setting [7] is: H69AR cells + 2 uM doxorubicin, measured here: viability with 2 uM doxorubicin, stronger effect = lower value.
Setting [8] is: H69AR cells, compound alone cytotoxicity.

The source made the active and inactive calls.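 The calls were made as follows, unless noted: active = viability at or below 30% in both replicate assays; inconclusive = viability at or below 30% in just one of the two assays; inactive = the rest.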

In general, viability refers to a read-out of living cells in per cent, often relative to untreated cells. The inhibition is the change of the read-out against control, counted positive when it falls.

As to `CC(=O)c1c(C)nn(C(C)CC(=O)O)c1C` (centres undefined), the viability in assay [1] was 113% (inactive); in assay [2] it was 97.8% (inactive); in assay [3], 97.5% (inactive); in assay [4] (setting [7]), 89.3%; in assay [4] (setting [8]), 97.5%. For the same compound, the differential viability (reversal) in assay [4] (H69AR cells + 2 uM doxorubicin) is 8.11% (inactive). For the same compound, the inhibition in assay [5] is -1.95% (inactive); in assay [6], -4.75% (inactive).

`Cc1ccc(CS(=O)(=O)Cc2ccc(C(=O)NCc3ccccn3)o2)cc1`: the viability was 95% (inactive) in assay [1]; 99.8% (inactive) in assay [2]; 99.4% (inactive) in assay [3]; 90.4% in assay [4] (setting [7]); 99.4% in assay [4] (setting [8]). In addition, in assay [4] (H69AR cells + 2 uM doxorubicin), the differential viability (reversal) was 9% (inactive). Besides, the inhibition in assay [5] is -1.87% (inactive); in assay [6], -0.18% (inactive).

On to `Cc1cc2ccccc2c(=O)n1CC(=O)Nc1ccc2c(c1)OCO2`, for which the viability is 136% (inactive) in assay [1]; 86.6% (inactive) in assay [2]; 98.9% (inactive) in assay [3]; 93.7% in assay [4] (setting [7]); 98.9% in assay [4] (setting [8]). Besides, the differential viability (reversal) in assay [4] (H69AR cells + 2 uM doxorubicin) was 5.25% (inactive). Further, the inhibition in assay [5] was -2.34% (inactive); in assay [6], -7.05% (inactive).

As to `C[C@@H]1CCC[C@H](C)N1NC(=O)c1ccc(Cl)c(S(N)(=O)=O)c1`, the viability in assay [1] is 100% (inactive); in assay [2], 88.5% (inactive); in assay [3], 99.7% (inactive); in assay [4] (setting [7]), 91.8%; in assay [4] (setting [8]), 99.7%. Besides, the differential viability (reversal) in assay [4] (H69AR cells + 2 uM doxorubicin) was 7.9% (inactive). Also, the inhibition is 0.39% (inactive) in assay [5] and -6.5% (inactive) in assay [6].

For the compound `CCC(C(=O)NC(C)CCc1ccco1)n1nc(C)n2c(cc3occc32)c1=O` (centres undefined), the viability was 129% (inactive) in assay [1]; 103% (inactive) in assay [2]; 83.5% (inactive) in assay [3]; 99.7% in assay [4] (setting [7]); 83.5% in assay [4] (setting [8]). Also, in assay [4] (H69AR cells + 2 uM doxorubicin), the differential viability (reversal) is -16.1% (inactive). Besides, the inhibition was -6.3% (inactive) in assay [5] and -1.64% (inactive) in assay [6].

As for `CCCn1c(=NC(C)=O)c(C#N)cc2c(=O)n3cccc(C)c3nc21`, the viability in assay [1] was 89% (inactive); in assay [2], 108% (inactive); in assay [3], 87.3% (inactive); in assay [4] (setting [7]), 90.3%; in assay [4] (setting [8]), 87.3%. Also, the differential viability (reversal) in assay [4] (H69AR cells + 2 uM doxorubicin) was -3.01% (inactive). Further, the values for the inhibition in assay [5] and in assay [6] were 0.81% (inactive) and -3.45% (inactive), respectively.

Regarding `CC1CCCN(S(=O)(=O)c2ccc(C(=O)Nc3nnc(-c4ccccc4Cl)o3)cc2)C1` (centres undefined), the viability was 87% (inactive) in assay [1]; 11.1% (active) in assay [2]; 18.9% (active) in assay [3]; 37.9% in assay [4] (setting [7]); 18.9% in assay [4] (setting [8]). Besides, the differential viability (reversal) in assay [4] (H69AR cells + 2 uM doxorubicin) was -19% (inactive). Besides, the inhibition in assay [5] is 11.6% (inactive); in assay [6], 6.56% (inactive).

Take `O=C1CCCN1Cc1ncnn1-c1ccccc1`: the viability in assay [1] is 89% (inactive); in assay [2] it was 108% (inactive); in assay [3], 112% (inactive); in assay [4] (setting [7]), 97.1%; in assay [4] (setting [8]), 112%. The differential viability (reversal) in assay [4] (H69AR cells + 2 uM doxorubicin) was 14.7% (inactive). In addition, the inhibition in assay [5] was 0.27% (inactive); in assay [6] it was -6.55% (inactive).

Take `COc1ccc2c(C)nc(Nc3nc(C)cc(C)n3)nc2c1`: the viability in assay [1] is 84% (inactive); in assay [2] it was 114% (inactive); in assay [3], 87.3% (inactive); in assay [4] (setting [7]), 93.9%; in assay [4] (setting [8]), 87.3%. For the same compound, in assay [4] (H69AR cells + 2 uM doxorubicin), the differential viability (reversal) was -6.58% (inactive). The inhibition in assay [5] was -6.08% (inactive); in assay [6], 0% (inactive).

Turning to `CCN(CC)S(=O)(=O)c1ccc(NC(=O)c2cccc3c2C(=O)N(CCOC)C3)cc1`, the viability was 119% (inactive) in assay [1]; 109% (inactive) in assay [2]; 94.4% (inactive) in assay [3]; 85.2% in assay [4] (setting [7]); 94.4% in assay [4] (setting [8]). The differential viability (reversal) in assay [4] (H69AR cells + 2 uM doxorubicin) was 9.21% (inactive). The inhibition in assay [5] was -9.73% (inactive); in assay [6] it was -5.45% (inactive).

Take `COCCCC/C(=N\OCCN)c1ccc(C(F)(F)F)cc1`: the viability was 84% (inactive) in assay [1]; 55.7% (inactive) in assay [2]; 104% (inactive) in assay [3]; 83.9% in assay [4] (setting [7]); 104% in assay [4] (setting [8]). Besides, the differential viability (reversal) in assay [4] (H69AR cells + 2 uM doxorubicin) is 20% (inactive). Besides, the inhibition was -0.91% (inactive) in assay [5] and -6.83% (inactive) in assay [6].

Consider `CN(C)CCN(Cc1ccccc1)c1ccccn1`, for which the viability in assay [1] is 100% (inactive); in assay [2] it was 89.1% (inactive); in assay [3], 101% (inactive); in assay [4] (setting [7]), 92.7%; in assay [4] (setting [8]), 101%. Moreover, the differential viability (reversal) in assay [4] (H69AR cells + 2 uM doxorubicin) is 8.55% (inactive). Further, the inhibition in assay [5] is 3.38% (inactive); in assay [6], -0.67% (inactive).

In the case of `FC(F)(F)c1ccc(Sc2nnc(-c3cccs3)n2CC2CCCO2)nc1` (centres undefined), the viability was 68% (inactive) in assay [1]; 104% (inactive) in assay [2]; 94.5% (inactive) in assay [3]; 88.4% in assay [4] (setting [7]); 94.5% in assay [4] (setting [8]). In assay [4] (H69AR cells + 2 uM doxorubicin), the differential viability (reversal) is 6.06% (inactive). The inhibition in assay [5] is -8.22% (inactive); in assay [6], 2% (inactive).

Take `COc1ccc(C)cc1-n1nnnc1SC/C(O)=C(\C#N)c1nc2ccccc2[nH]1`: the viability was 96% (inactive) in assay [1]; 86.6% (inactive) in assay [2]; 85.2% (inactive) in assay [3]; 98.4% in assay [4] (setting [7]); 85.2% in assay [4] (setting [8]). For the same compound, the differential viability (reversal) in assay [4] (H69AR cells + 2 uM doxorubicin) was -13.1% (inactive). Moreover, the inhibition is -4.11% (inactive) in assay [5] and 1.27% (inactive) in assay [6].

As for `Cn1c(NC(=O)c2cccc(Cn3cc(Cl)cn3)c2)nc2ccccc21`, the viability in assay [1] was 83% (inactive); in assay [2], 72.4% (inactive); in assay [3] it was 68.9% (inactive); in assay [4] (setting [7]), 68%; in assay [4] (setting [8]), 68.9%. In addition, in assay [4] (H69AR cells + 2 uM doxorubicin), the differential viability (reversal) is 0.885% (inactive). Also, the inhibition in assay [5] is -4.93% (inactive); in assay [6], -2.79% (inactive).

With `Cc1csc(NC(=O)c2ccccc2C(=O)O)n1`, the viability was 103% (inactive) in assay [1]; 108% (inactive) in assay [2]; 95.3% (inactive) in assay [3]; 95.8% in assay [4] (setting [7]); 95.3% in assay [4] (setting [8]). Further, the differential viability (reversal) in assay [4] (H69AR cells + 2 uM doxorubicin) is -0.43% (inactive). In addition, the inhibition is -2.27% (inactive) in assay [5] and 1.27% (inactive) in assay [6].

On to `O=C(O)c1ccc(COc2ccc(Cl)cc2)o1`, for which the viability in assay [1] is 92% (inactive); in assay [2], 84.7% (inactive); in assay [3], 98.1% (inactive); in assay [4] (setting [7]), 88.1%; in assay [4] (setting [8]), 98.1%. Moreover, in assay [4] (H69AR cells + 2 uM doxorubicin), the differential viability (reversal) was 9.97% (inactive). The inhibition in assay [5] was -0.26% (inactive); in assay [6] it was -2.13% (inactive).

For the compound `CN(C)CCOC(c1ccccc1)c1ccccc1`, the viability in assay [1] was 78% (inactive); in assay [2], 86.9% (inactive); in assay [3] it was 87.6% (inactive); in assay [4] (setting [7]), 82.3%; in assay [4] (setting [8]) it was 87.6%. Further, the differential viability (reversal) in assay [4] (H69AR cells + 2 uM doxorubicin) was 5.28% (inactive). In addition, the results for the inhibition in assay [5] and in assay [6] were -1.69% (inactive) and 2.5% (inactive), respectively.

Take `C=CCn1c(SCC(=O)c2ccccc2)nnc1-c1ccc2c(c1)OCO2`: the viability in assay [1] is 97% (inactive); in assay [2] it was 107% (inactive); in assay [3], 100% (inactive); in assay [4] (setting [7]), 103%; in assay [4] (setting [8]), 100%. The differential viability (reversal) in assay [4] (H69AR cells + 2 uM doxorubicin) is -2.68% (inactive). Further, the inhibition was -1.78% (inactive) in assay [5] and -3.06% (inactive) in assay [6].

As for `CCOc1cc(C(=O)Nc2ncccn2)cc(OCC)c1OCC`, the viability in assay [1] is 117% (inactive); in assay [2], 105% (inactive); in assay [3] it was 87.5% (inactive); in assay [4] (setting [7]), 82.7%; in assay [4] (setting [8]), 87.5%. For the same compound, the differential viability (reversal) in assay [4] (H69AR cells + 2 uM doxorubicin) is 4.8% (inactive). The inhibition was -2.86% (inactive) in assay [5] and 5.08% (inactive) in assay [6].

For the compound `COCCNC(=O)C(c1ccc(C)o1)N(C(=O)c1snc(C(N)=O)c1N)c1ccc(C)cc1` (centres undefined), the viability in assay [1] was 100% (inactive); in assay [2], 87.5% (inactive); in assay [3], 92.1% (inactive); in assay [4] (setting [7]), 83.1%; in assay [4] (setting [8]) it was 92.1%. In addition, the differential viability (reversal) in assay [4] (H69AR cells + 2 uM doxorubicin) is 9.05% (inactive). The inhibition in assay [5] is -3.87% (inactive); in assay [6], 3.64% (inactive).

For `O=C(NC1CCCCC1NC(=O)c1ccco1)c1ccco1` (centres undefined), the viability was 93% (inactive) in assay [1]; 94.2% (inactive) in assay [2]; 90% (inactive) in assay [3]; 94.5% in assay [4] (setting [7]); 90% in assay [4] (setting [8]). For the same compound, the differential viability (reversal) in assay [4] (H69AR cells + 2 uM doxorubicin) was -4.53% (inactive). Further, the inhibition in assay [5] is 0.53% (inactive); in assay [6] it was 3.27% (inactive).

As to `Cc1ccc2c(C(=O)CN3CCSCC3)c(C)[nH]c2c1`, the viability in assay [1] was 120% (inactive); in assay [2], 91.8% (inactive); in assay [3], 74.2% (inactive); in assay [4] (setting [7]), 75%; in assay [4] (setting [8]), 74.2%. For the same compound, in assay [4] (H69AR cells + 2 uM doxorubicin), the differential viability (reversal) was -0.745% (inactive). The results for the inhibition in assay [5] and in assay [6] were -3.07% (inactive) and -3.82% (inactive), respectively.
